Screening data from PubChem BioAssay.
V1R ag counter = agonists of human V1a receptor, primary screen, counter-screen for OXTR agonist project, fluorescence, CHO-V1R cells; AID 2797, 2010; activation, % at 3 µM; 0.25% of 320,000 active; Vasopressin V1a receptor (Homo sapiens), P37288; Fluo-8 calcium fluorescence, agonist mode; 0% DMSO, 100% 3 nM vasopressin;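 active means activation above the mean activation of all tested compounds plus 3 SD, per screening run, cut at about 20% in these data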;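 further: signal is peak over basal fluorescence ratio across a 100 second FLIPR read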
Target sequence (P37288 whole entry, looked up): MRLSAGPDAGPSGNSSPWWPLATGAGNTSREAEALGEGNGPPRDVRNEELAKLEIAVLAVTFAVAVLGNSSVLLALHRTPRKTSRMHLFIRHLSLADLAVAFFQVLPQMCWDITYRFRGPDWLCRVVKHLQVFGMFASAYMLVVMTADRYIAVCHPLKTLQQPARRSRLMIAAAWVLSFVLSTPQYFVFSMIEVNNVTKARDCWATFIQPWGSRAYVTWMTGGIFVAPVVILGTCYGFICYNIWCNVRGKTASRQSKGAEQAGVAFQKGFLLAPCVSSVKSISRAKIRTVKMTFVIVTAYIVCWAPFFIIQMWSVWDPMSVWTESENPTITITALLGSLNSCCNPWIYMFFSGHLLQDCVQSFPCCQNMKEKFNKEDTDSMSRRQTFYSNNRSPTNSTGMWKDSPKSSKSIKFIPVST
OXTR agonist = human OXTR agonists, primary screen, fluorescence, CHO-OTR cells, Fluo-8 calcium; Oxytocin receptor (Homo sapiens), P30559; 0.32% of 320,000 active; Fluo-8 calcium fluorescence; normalized: DMSO 0%, oxytocin 100%; activation, % at 3 µM;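 active means activation above the mean of all tested compounds plus 3 SD, cutoff set per screening run, cut at about 20% in these data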;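 further: peak over basal fluorescence ratio from a 100 s FLIPR kinetic read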
OX1R antag-1 = antagonists of human orexin 1 receptor (OX1R); inhibition, % at 6.6 µM; 1.8% of 330,000 active; OX1R-expressing cells, FRET antagonist read-out; in the data active means inhibition mostly above about 38%, no sharp cut-off; inactive means mostly below about 40%;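 further: 0% = agonist challenge alone and 100% = reference antagonist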
OX1R antag-2 = OX1R (HCRTR1) antagonists, primary screen, fluorescence, CHO/OX1R cells, Fluo-8 calcium, orexin A; Orexin/Hypocretin receptor type 1 (Homo sapiens), O43613; Fluo-8 calcium fluorescence; inhibition, % at 5 µM; 0.43% of 330,000 active;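 active means inhibition above its plate's threshold, mean inhibition of all tested compounds on the plate plus 3 SD, cut at about 37% in these data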;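 further: 0% = orexin A challenge wells and 100% = SB-334867-A antagonist wells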
OXTR potentiate = human OXTR potentiators, primary screen, fluorescence, CHO-OTR cells, Fluo-8 calcium; Oxytocin receptor (Homo sapiens), P30559; Fluo-8 calcium fluorescence, potentiator mode; 0% = oxytocin EC15, 100% = EC100; activation, % at 3 µM; 0.061% of 320,000 active;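 active means activation above that plate's cutoff, the mean activation of tested compounds plus 3 SD, cut at about 6.6% in these data, passing the limit was not always enough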;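 further: 100% uses oxytocin at 75 nM as the full agonist control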
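test system = CHO-OTR cells, human receptor | compound = single-point 3.0 µM | schedule = 6 min compound pre-incubation at room temperature, 100 s kinetic read | signal = Fluo-8 no-wash calcium dye fluorescence, excitation 470-495 nm, emission 515-575 nm | repeats = single well per compound, singlicate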
CHO parental Ca = ATP-evoked calcium signal inhibitors, parental CHO, primary screen, counter-screen for OX1R antagonist project, cell-based, fluorescence, Fluo-8 calcium dye; AID 463079, 2010; inhibition, % at 5.6 µM; 0.63% of 330,000 active; parental CHO-K1, ATP-induced calcium, Fluo-8 fluorescence;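 active means inhibition above that plate's mean sample inhibition plus 3 SD, cut at about 26% in these data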;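 further: 0% = ATP-challenged DMSO wells and 100% = DMSO wells without ATP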
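Assay system: untransfected parental CHO cell line. Also added: ATP agonist challenge. Dosing: one dose, 5.6 µM nominal. Measured by: Fluo-8 fluorescence. Read-out: % inhibition. Benchmarks: ATP wells versus no-ATP DMSO wells. Repeats: no replicates.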
Active calls of the source: *. Shown are actives, neighbours in structure and some others; about 2.7% of the full set was active somewhere.

Results for Cc1cc2c(NCCc3ccccc3)ncnc2s1 ?
V1R ag counter: 11; OXTR agonist: 18; OX1R antag-1: 54*; OX1R antag-2: 49*; OXTR potentiate: -22; CHO parental Ca: 64*

What do the screens show for `O=C(O)c1cc(-c2ccccc2Cl)n(-c2ccc(F)cc2)n1`?
V1R ag counter: 5; OXTR agonist: 1; OX1R antag-1: 19; OX1R antag-2: -9; OXTR potentiate: 4; CHO parental Ca: -3

Results for COc1ccc(CCNC(=O)COc2ccc(S(=O)(=O)N3CCOCC3)cc2)cc1OC ?
V1R ag counter: 0; OXTR agonist: 0; OX1R antag-1: 49*; OX1R antag-2: 15; OXTR potentiate: 0; CHO parental Ca: -7

Results for CCN(CC)C(=O)c1[nH]cnc1C(=O)Nc1ccc(C)cc1 ?
V1R ag counter: 0; OXTR agonist: 0; OX1R antag-1: 8; OX1R antag-2: -5; OXTR potentiate: 3; CHO parental Ca: -9

What do the screens show for `C[C@H](CO)N1C[C@H](C)[C@@H](CN(C)C)Oc2c(NS(=O)(=O)c3cn(C)cn3)cccc2C1=O`?
V1R ag counter: 1; OXTR agonist: 0; OX1R antag-1: 1; OX1R antag-2: 6; OXTR potentiate: -1; CHO parental Ca: -12

What do the screens show for `Cc1cccc(OCC(=O)NNC(=O)c2cc3ccccc3oc2=O)c1`?
V1R ag counter: 0; OXTR agonist: 0; OX1R antag-1: 73*; OX1R antag-2: -26; OXTR potentiate: -18; CHO parental Ca: -19

What do the screens show for `O=C(CNCc1ccc(Cl)cc1)Nc1ccc(C(=O)N2CCCCC2)cc1`?
V1R ag counter: 5; OXTR agonist: 5; OX1R antag-1: 16; OX1R antag-2: -28; OXTR potentiate: -2; CHO parental Ca: -24

What do the screens show for `c1ccc2c(c1)CCN(c1ncnc3nc[nH]c13)C2`?
V1R ag counter: 3; OXTR agonist: 1; OX1R antag-1: 19; OX1R antag-2: -7; OXTR potentiate: -8; CHO parental Ca: -5

What do the screens show for `N#CCc1nc2ccc(S(=O)(=O)N3CCOCC3)cc2s1`?
V1R ag counter: 18; OXTR agonist: 15; OX1R antag-1: 6; OX1R antag-2: 41*; OXTR potentiate: -10; CHO parental Ca: 35*

Results for O=S(=O)(C=C(c1ccccc1)c1ccccc1)c1ccccc1 ?
V1R ag counter: 1; OXTR agonist: 1; OX1R antag-1: 42; OX1R antag-2: 43*; OXTR potentiate: -19; CHO parental Ca: 48*

How did CCN1CCN(Cc2nc3ccc([N+](=O)[O-])cc3c(=O)n2-c2ccc(OC)cc2OC)CC1 do in these assays?
V1R ag counter: 3; OXTR agonist: 0; OX1R antag-1: 34*; OX1R antag-2: 1; OXTR potentiate: -12; CHO parental Ca: -15

How did CC(C)NC(=O)N(C)C[C@H]1Oc2ccc(NS(=O)(=O)c3ccccc3)cc2C(=O)N([C@H](C)CO)C[C@@H]1C do in these assays?
V1R ag counter: 2; OXTR agonist: 1; OX1R antag-1: 6; OX1R antag-2: -13; OXTR potentiate: 0; CHO parental Ca: 1

How did COc1cc(OC)c2c(-c3ccccc3)cc(=O)oc2c1C(CCN1CCCC(C)C1)c1ccc(N(C)C)cc1 (centres undefined) do in these assays?
V1R ag counter: 1; OXTR agonist: 4; OX1R antag-1: 32; OX1R antag-2: -4; OXTR potentiate: 0; CHO parental Ca: -8

How did O=C1C(O)=C(O)C(=O)c2ccccc21 do in these assays?
V1R ag counter: 2; OXTR agonist: 0; OX1R antag-1: 13; OX1R antag-2: 0; OXTR potentiate: -3; CHO parental Ca: 7

Results for O=C1/C(=C/c2cccs2)SC(=S)N1CCC(=O)N1CCCCC1CCO (centres undefined) ?
V1R ag counter: 5; OXTR agonist: 4; OX1R antag-1: 48*; OX1R antag-2: 17; OXTR potentiate: -11; CHO parental Ca: -19

What do the screens show for `COCCCn1c(=N)c(C(=O)NCC2CCCO2)cc2c(=O)n3cccc(C)c3nc21` (centres undefined)?
V1R ag counter: 0; OXTR agonist: 0; OX1R antag-1: 64*; OX1R antag-2: 0; OXTR potentiate: -1; CHO parental Ca: -8

How did CCOc1ccc(/C=C2\SC(=S)NC2=O)cc1OC do in these assays?
V1R ag counter: 1; OXTR agonist: -1; OX1R antag-1: 46; OX1R antag-2: -21; OXTR potentiate: -5; CHO parental Ca: 2

What do the screens show for `Cc1ccc(C(=O)NC2CC2)cc1S(=O)(=O)N1CCOCC1`?
V1R ag counter: 0; OXTR agonist: 0; OX1R antag-1: 4; OX1R antag-2: -5; OXTR potentiate: 3; CHO parental Ca: -2

Results for Cc1cc(=O)[nH]c(SCC(=O)/C=C2\N(C)c3ccccc3C2(C)C)n1 ?
V1R ag counter: 7; OXTR agonist: 23*; OX1R antag-1: 24; OX1R antag-2: 34; OXTR potentiate: -16; CHO parental Ca: 26

Results for CC(=O)Nc1nc2n(n1)C(c1ccccc1)C=C(c1ccccc1)N2 (centres undefined) ?
V1R ag counter: 2; OXTR agonist: 1; OX1R antag-1: 9; OX1R antag-2: -6; OXTR potentiate: -4; CHO parental Ca: -2

How did CN(C)CCN1C(=O)C(O)=C(C(=O)c2cc3ccccc3o2)C1c1ccccn1 (centres undefined) do in these assays?
V1R ag counter: 0; OXTR agonist: 0; OX1R antag-1: 49*; OX1R antag-2: -7; OXTR potentiate: -1; CHO parental Ca: 8

How did O=C(O)c1cccc(NC(=S)N/N=C/c2cccc(O)c2)c1 do in these assays?
V1R ag counter: 0; OXTR agonist: 0; OX1R antag-1: -1; OX1R antag-2: 8; OXTR potentiate: -7; CHO parental Ca: 4
